Reference: ChEMBL document CHEMBL1125434, “Preparation and in vitro and in vivo evaluation of quinolones with selective activity against gram-positive organisms” (1992)
≈ marks a conversion by molar mass, not a printed value.

Tests used:
Assay type in all cases: functional
Acinetobacter = assay: In vitro minimum inhibitory concentration against Acinetobacter CMX 669 using brain-heart infusion agar
Procedure, shortened: (§1)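 Overnight cultures were grown in BHI broth at 36 °C. Twofold dilutions of a 2000 µg/mL stock were made in BHI agar, giving 200–0.005 µg/mL. Plates received about 10^4 organisms and were incubated for 18 h at 36 °C. MIC was the lowest concentration with no visible growth on the plate.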

Enterococcus faecium = assay: In vitro minimum inhibitory concentration against Enterococcus faecium ATCC 8043 using brain-heart infusion agar; procedure, shortened: as §1
Escherichia coli = assay: In vitro minimum inhibitory concentration against Escherichia coli Juhl using brain-heart infusion agar; procedure, shortened: as §1
Klebsiella aerogenes = assay: In vitro minimum inhibitory concentration against Enterobacter aerogenes ATCC 13048 using brain-heart infusion agar; procedure, shortened: as §1
Klebsiella pneumoniae = assay: In vitro minimum inhibitory concentration against Klebsiella pneumoniae 8045 using brain-heart infusion agar; procedure, shortened: as §1
Pseudomonas aeruginosa [1] = assay: In vitro minimum inhibitory concentration against Pseudomonas aeruginosa K799 / WT using brain-heart infusion agar; procedure, shortened: as §1
Pseudomonas aeruginosa [2] = assay: In vitro minimum inhibitory concentration against Pseudomonas aeruginosa A5007 using brain-heart infusion agar; procedure, shortened: as §1
Staphylococcus aureus [3] = assay: In vitro minimum inhibitory concentration against Staphylococcus aureus ATCC 6538P using brain-heart infusion agar; procedure, shortened: as §1
Staphylococcus aureus [4] = assay: In vitro minimum inhibitory concentration against Staphylococcus aureus A 5177 using brain-heart infusion agar; procedure, shortened: as §1
Staphylococcus aureus [5] = assay: In vitro minimum inhibitory concentration against Staphylococcus aureus CMX 553 using brain-heart infusion agar; procedure, shortened: as §1
[6] = system: Staphylococcus epidermidis; assay: In vitro minimum inhibitory concentration against Staphylococcus epidermidis 3159 using brain-heart infusion agar; procedure, shortened: as §1
Streptococcus equinus = assay: In vitro minimum inhibitory concentration against Streptococcus bovis A5169 using brain-heart infusion agar; procedure, shortened: as §1
Streptococcus agalactiae = assay: In vitro minimum inhibitory concentration against Streptococcus agalactiae CMX 508 using brain-heart infusion agar; procedure, shortened: as §1
Streptococcus pyogenes = assay: In vitro minimum inhibitory concentration against Streptococcus pyogenes 930 using brain-heart infusion agar; procedure, shortened: as §1
Staphylococcus aureus [7] = assay: In vitro minimum inhibitory concentration against Staphylococcus aureus NCTC 10649 using brain-heart infusion agar; procedure, shortened: as §1

Q: For `NC1CCN(c2nc3c(cc2F)c(=O)c(C(=O)O)cn3C2CC2)C1` (centres undefined), which MIC (Acinetobacter) is on record?
A: 0.1 µg/mL (≈ 0.301 µM)

Q: And the MIC (Enterococcus faecium)?
A: 0.39 µg/mL (≈ 1.17 µM)

Q: And the MIC (Escherichia coli)?
A: 0.01 µg/mL (≈ 0.0301 µM)

Q: What about the MIC (Klebsiella aerogenes) of the same compound?
A: 0.02 µg/mL (≈ 0.0602 µM)

Q: And the MIC (Klebsiella pneumoniae)?
A: 0.01 µg/mL (≈ 0.0301 µM)

Q: What about the MIC (Pseudomonas aeruginosa [1]) of the same compound?
A: 0.1 µg/mL (≈ 0.301 µM)

Q: What about the MIC (Pseudomonas aeruginosa [2]) of the same compound?
A: 0.1 µg/mL (≈ 0.301 µM)

Q: What about the MIC (Staphylococcus aureus [3]) of the same compound?
A: 0.1 µg/mL (≈ 0.301 µM)

Q: What about the MIC (Staphylococcus aureus [4]) of the same compound?
A: 0.2 µg/mL (≈ 0.602 µM)

Q: And the MIC (Staphylococcus aureus [5])?
A: 0.1 µg/mL (≈ 0.301 µM)

Q: What about the MIC [6] of the same compound?
A: 0.1 µg/mL (≈ 0.301 µM)

Q: What about the MIC (Streptococcus equinus) of the same compound?
A: 0.78 µg/mL (≈ 2.35 µM)

Q: And the MIC (Streptococcus agalactiae)?
A: 0.39 µg/mL (≈ 1.17 µM)

Q: And the MIC (Streptococcus pyogenes)?
A: 0.39 µg/mL (≈ 1.17 µM)

Q: For `O=C1CCN(c2cc3c(cc2F)c(=O)c(C(=O)O)cn3C2CC2)C1`, which MIC (Acinetobacter) is on record?
A: 50 µg/mL (≈ 151 µM)

Q: What about the MIC (Enterococcus faecium) of the same compound?
A: > 100 µg/mL

Q: And the MIC (Escherichia coli)?
A: 6.2 µg/mL (≈ 18.8 µM)

Q: What about the MIC (Klebsiella aerogenes) of the same compound?
A: 12.5 µg/mL (≈ 37.8 µM)

Q: What about the MIC (Klebsiella pneumoniae) of the same compound?
A: 6.2 µg/mL (≈ 18.8 µM)

Q: And the MIC (Pseudomonas aeruginosa [1])?
A: > 100 µg/mL

Q: And the MIC (Pseudomonas aeruginosa [2])?
A: > 100 µg/mL

Q: And the MIC (Staphylococcus aureus [3])?
A: 1.56 µg/mL (≈ 4.72 µM)

Q: What about the MIC (Staphylococcus aureus [4]) of the same compound?
A: 3.1 µg/mL (≈ 9.38 µM)

Q: What about the MIC (Staphylococcus aureus [5]) of the same compound?
A: 3.1 µg/mL (≈ 9.38 µM)

Q: And the MIC (Staphylococcus aureus [7])?
A: 1.56 µg/mL (≈ 4.72 µM)

Q: And the MIC [6]?
A: 3.1 µg/mL (≈ 9.38 µM)

Q: And the MIC (Streptococcus equinus)?
A: > 100 µg/mL

Q: What about the MIC (Streptococcus agalactiae) of the same compound?
A: 100 µg/mL (≈ 303 µM)

Q: What about the MIC (Streptococcus pyogenes) of the same compound?
A: > 100 µg/mL

Q: How did the MIC (Acinetobacter) turn out when `O=C1CCN(c2nc3c(cc2F)c(=O)c(C(=O)O)cn3-c2ccc(F)cc2F)CC1` was run?
A: 1.56 µg/mL (≈ 3.74 µM)

Q: What about the MIC (Enterococcus faecium) of the same compound?
A: 1.56 µg/mL (≈ 3.74 µM)

Q: And the MIC (Escherichia coli)?
A: 0.39 µg/mL (≈ 0.934 µM)

Q: And the MIC (Klebsiella aerogenes)?
A: 3.1 µg/mL (≈ 7.43 µM)

Q: And the MIC (Klebsiella pneumoniae)?
A: 0.39 µg/mL (≈ 0.934 µM)

Q: And the MIC (Pseudomonas aeruginosa [1])?
A: 3.1 µg/mL (≈ 7.43 µM)

Q: What about the MIC (Pseudomonas aeruginosa [2]) of the same compound?
A: 12.5 µg/mL (≈ 30 µM)

Q: And the MIC (Staphylococcus aureus [3])?
A: 0.05 µg/mL (≈ 0.12 µM)

Q: And the MIC (Staphylococcus aureus [4])?
A: 0.1 µg/mL (≈ 0.24 µM)

Q: And the MIC (Staphylococcus aureus [5])?
A: 0.1 µg/mL (≈ 0.24 µM)

Q: What about the MIC (Staphylococcus aureus [7]) of the same compound?
A: 0.1 µg/mL (≈ 0.24 µM)

Q: What about the MIC [6] of the same compound?
A: 0.2 µg/mL (≈ 0.479 µM)

Q: And the MIC (Streptococcus equinus)?
A: 3.1 µg/mL (≈ 7.43 µM)

Q: What about the MIC (Streptococcus agalactiae) of the same compound?
A: 1.56 µg/mL (≈ 3.74 µM)

Q: What about the MIC (Streptococcus pyogenes) of the same compound?
A: 1.56 µg/mL (≈ 3.74 µM)

Q: With `O=C1CCN(c2c(F)cc3c(=O)c(C(=O)O)cn(C4CC4)c3c2F)C1` as the compound, how does the MIC (Acinetobacter) read?
A: 3.1 µg/mL (≈ 8.9 µM)

Q: And the MIC (Enterococcus faecium)?
A: 6.2 µg/mL (≈ 17.8 µM)

Q: What about the MIC (Escherichia coli) of the same compound?
A: 0.39 µg/mL (≈ 1.12 µM)

Q: What about the MIC (Klebsiella aerogenes) of the same compound?
A: 1.56 µg/mL (≈ 4.48 µM)

Q: And the MIC (Klebsiella pneumoniae)?
A: 0.39 µg/mL (≈ 1.12 µM)

Q: What about the MIC (Pseudomonas aeruginosa [1]) of the same compound?
A: 50 µg/mL (≈ 144 µM)

Q: And the MIC (Pseudomonas aeruginosa [2])?
A: 50 µg/mL (≈ 144 µM)

Q: What about the MIC (Staphylococcus aureus [3]) of the same compound?
A: 0.78 µg/mL (≈ 2.24 µM)

Q: What about the MIC (Staphylococcus aureus [4]) of the same compound?
A: 0.78 µg/mL (≈ 2.24 µM)

Q: And the MIC (Staphylococcus aureus [5])?
A: 0.39 µg/mL (≈ 1.12 µM)

Q: What about the MIC (Staphylococcus aureus [7]) of the same compound?
A: 0.39 µg/mL (≈ 1.12 µM)

Q: What about the MIC [6] of the same compound?
A: 1.56 µg/mL (≈ 4.48 µM)

Q: And the MIC (Streptococcus equinus)?
A: 50 µg/mL (≈ 144 µM)

Q: What about the MIC (Streptococcus agalactiae) of the same compound?
A: 12.5 µg/mL (≈ 35.9 µM)

Q: What about the MIC (Streptococcus pyogenes) of the same compound?
A: 25 µg/mL (≈ 71.8 µM)
